Published values from different studies.
Target: Prostaglandin G/H synthase 1 (PTGS1, Ovis aries, UniProt P05979)
Read-out: enzyme activity
Action: inhibitor
Residues used in one study (P05979 25-600): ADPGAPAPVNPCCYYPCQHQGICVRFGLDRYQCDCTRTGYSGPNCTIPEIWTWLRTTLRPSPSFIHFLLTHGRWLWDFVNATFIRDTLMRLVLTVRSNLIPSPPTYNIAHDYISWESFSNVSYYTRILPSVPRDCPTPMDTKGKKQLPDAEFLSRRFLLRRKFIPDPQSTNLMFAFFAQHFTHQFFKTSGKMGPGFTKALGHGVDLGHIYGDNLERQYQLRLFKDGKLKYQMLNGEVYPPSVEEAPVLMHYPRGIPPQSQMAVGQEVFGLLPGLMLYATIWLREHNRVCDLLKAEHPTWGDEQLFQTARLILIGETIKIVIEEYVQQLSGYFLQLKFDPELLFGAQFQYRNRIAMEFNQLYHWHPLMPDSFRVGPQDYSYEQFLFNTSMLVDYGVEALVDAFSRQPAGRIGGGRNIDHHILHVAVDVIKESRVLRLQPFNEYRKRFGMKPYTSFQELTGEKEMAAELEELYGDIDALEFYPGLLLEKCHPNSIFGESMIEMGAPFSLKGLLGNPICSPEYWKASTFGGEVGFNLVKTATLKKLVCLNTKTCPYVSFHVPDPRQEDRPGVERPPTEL

With `CSc1ccc(/C=C2\C=C(CC(=O)NS(=O)(=O)C(F)(F)F)c3cc(F)ccc32)cc1` the IC50 was 0.7 to 1 µM.
`COc1ccc(-c2nn(-c3ccc(S(C)(=O)=O)cc3)cc2C=N/N=c2\[nH]c(-c3ccc([N+](=O)[O-])cc3)cs2)cc1` has an IC50 of 23.2 µM.
`COc1ccc(F)c(-c2ccccc2F)c1` has an IC50 of 9.98 µM (absorbance).
`COc1ccc(Nc2c(-c3ccc(S(C)(=O)=O)cc3)nc3ccccn23)cc1` gave an IC50 of 16.5 µM (fluorescence).
The IC50 of `CC(C)Cc1ccc(-c2nn(-c3ccc(S(C)(=O)=O)cc3)cc2/C=N\N=C2/NC(=O)CS2)cc1` is reported as 19.7 µM.
The IC50 of `NS(=O)(=O)c1ccc(-c2ncccc2-c2nc3ccccc3s2)cc1` is reported as over 100 µM (absorbance).
For `Cc1ccc(Nc2c(-c3ccc(S(C)(=O)=O)cc3)nc3ccccn23)cc1`, the IC50 was 23.1 µM (fluorescence).
For `C[C@@H]1O[C@@H](O[C@H]2[C@H](Oc3c(-c4ccc(O)cc4)oc4cc(O)cc(O)c4c3=O)O[C@H](CO[C@@H]3O[C@H](CO)[C@@H](O)[C@H](O)[C@H]3O)[C@@H](O)[C@@H]2O)[C@H](O)[C@H](O)[C@H]1O`, the IC50 was 21.8 µM (absorbance).
`CSc1ccc(/C=C2\C=C(CC(=O)NS(=O)(=O)c3ccc(Cl)s3)c3cc(F)ccc32)cc1` has an IC50 of 2 µM.
For `O=[N+]([O-])c1ccc(-c2ccccc2F)cc1`, the IC50 was 10.1 µM (absorbance).
With `Cc1cccn2c(Nc3ccccc3)c(-c3ccc(S(C)(=O)=O)cc3)nc12` the IC50 was 35.6 µM (fluorescence).
For `COc1ccc(-c2nn(-c3ccc(S(C)(=O)=O)cc3)cc2/C=N/N=c2\[nH]c(-c3ccc(Br)cc3)cs2)cc1`, the IC50 was 62.7 µM.
With `NS(=O)(=O)c1ccc(-c2ncc(Cl)cc2-c2nc3ccccc3s2)cc1` the IC50 was over 100 µM (absorbance).
With `CC(C)Cc1ccc(-c2nn(-c3ccc(S(C)(=O)=O)cc3)cc2/C=N/N=c2\[nH]c(-c3ccc(Br)cc3)cs2)cc1` the IC50 was 27.5 µM.
With `COc1ccc(Nc2c(-c3ccc(S(C)(=O)=O)cc3)nc3c(C)cccn23)cc1` the IC50 was 30 µM (fluorescence).
`O=[N+]([O-])c1cccc(-c2ccccc2F)c1F` has an IC50 of 10.2 µM (absorbance).
With `Cc1cccc2nc(-c3ccc(S(C)(=O)=O)cc3)c(Nc3ccc(F)cc3)n12` the IC50 was 40.2 µM (fluorescence).
For `Cc1ccc(-c2nc3ccccc3s2)c(-c2ccc(S(N)(=O)=O)cc2)c1`, the IC50 was over 100 µM (absorbance).
With `CS(=O)(=O)c1ccc(-n2cc(C=N/N=c3\[nH]c(-c4ccc(Br)cc4)cs3)c(-c3ccc([N+](=O)[O-])cc3)n2)cc1` the IC50 was 68.2 µM.
`CSc1ccc(/C=C2\C=C(CC(=O)NS(=O)(=O)c3ccc4ccccc4c3)c3cc(F)ccc32)cc1` has an IC50 of 2 µM.
`Cc1ccc(Nc2c(-c3ccc(S(C)(=O)=O)cc3)nc3c(C)cccn23)cc1` gave an IC50 of 35.6 µM (fluorescence).
The IC50 of `COc1ccccc1-c1ccc([N+](=O)[O-])cc1` is reported as 8.79 µM (absorbance).
The IC50 of `Cc1cccn2c(Nc3ccc(Cl)cc3)c(-c3ccc(S(C)(=O)=O)cc3)nc12` is reported as 29.4 µM (fluorescence).
With `Fc1ccc(-c2ccccc2F)cc1OC(F)(F)F` the IC50 was 11 µM (absorbance).
